# Bioassay records as filed in PubChem.
# Lipid droplet – hepatic lipid droplet formation modulation | AML12 mouse hepatocytes, oleate lipid droplets, BODIPY imaging | inhibition, % at 6.5 µM | 0.4% of 240,000 active;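 active means lipid droplet intensity inhibited by at least 50%, with more than 500 cells counted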
#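 System: AML12 hepatocytes (mouse). Probe or stimulus: oleic acid at 100 µM to induce lipid droplet formation. Times: overnight treatment with compound plus oleate. Detection: Image-based BODIPY and DAPI two-channel analysis. Evaluation: percent inhibition of filter-corrected integrated lipid droplet intensity per well.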
# MEKK2 WT-MEK5 – raises or lowers MEK5 binding to wildtype human MEKK2 PB1 domain; bead flow cytometry, Alexa488-MEK5 binding to MEKK2 WT; actives lie on both sides; 1.1% of 290,000 active; binding response (% of control), % at 10 µM; Q9Y2U5; AID 1531; in the data active means binding response below about 67% or above about 130%
# MEKK2mut PB1 HTS – signal of MEK5 binding to mutant human MEKK2 PB1 domain; bead flow cytometry, Alexa488-MEK5 binding to MEKK2 mutant; percent response, % at 10 µM; 0.35% of 290,000 active; AID 1530; in the data active means percent response above about 24%, passing the limit was not always enough
# MEKK3 PB1 HTS – MEKK3-MEK5 PB1 interaction, increase or decrease | Q99759 | bead-based flow cytometry, Alexa488-MEK5 binding to MEKK3; actives lie on both sides; 0 = blocked by unlabeled MEK5, 100 = vehicle | binding response (% of control), % at 10 µM | 1.4% of 290,000 active | AID 1529;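 active means binding response more than 3 SD above or below the average of its plate-row segment, actives on both sides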;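 further: Alexa488 bead fluorescence after subtracting the streptavidin-only scavenger bead signal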
# Target sequence (Q99759 whole entry, looked up): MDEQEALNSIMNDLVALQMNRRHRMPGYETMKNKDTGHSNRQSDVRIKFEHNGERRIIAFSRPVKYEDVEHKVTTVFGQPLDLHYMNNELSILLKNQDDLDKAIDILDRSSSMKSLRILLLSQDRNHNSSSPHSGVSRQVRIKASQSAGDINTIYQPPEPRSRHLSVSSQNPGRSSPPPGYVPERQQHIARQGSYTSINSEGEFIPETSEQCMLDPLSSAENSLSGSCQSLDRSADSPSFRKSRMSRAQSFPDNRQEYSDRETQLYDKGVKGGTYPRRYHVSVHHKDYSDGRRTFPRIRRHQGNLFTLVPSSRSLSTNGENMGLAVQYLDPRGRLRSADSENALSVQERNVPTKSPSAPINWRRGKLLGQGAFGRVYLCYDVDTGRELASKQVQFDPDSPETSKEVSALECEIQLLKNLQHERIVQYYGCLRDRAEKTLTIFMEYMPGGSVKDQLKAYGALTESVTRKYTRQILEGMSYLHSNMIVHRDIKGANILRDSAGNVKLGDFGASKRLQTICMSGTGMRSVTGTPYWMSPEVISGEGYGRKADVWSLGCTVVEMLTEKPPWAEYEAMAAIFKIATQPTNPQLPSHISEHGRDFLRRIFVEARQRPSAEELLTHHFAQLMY
# MEKK2wt confirm – raises or lowers MEK5 binding to wildtype human MEKK2, retest. shares compounds with MEKK3 PB1 HTS. bead flow cytometry, Alexa488-MEK5 binding to MEKK2 WT; actives lie on both sides. 2.4% of 5,900 active. AID 1892. binding response (% of control), % at 10 µM; in the data active means binding response below about 16% or above about 210%; inactive means in between
# MEKK2mut confirm – signal of MEK5 binding to mutant human MEKK2, retest. percent response, % at 10 µM. AID 1893. shares compounds with MEKK3 PB1 HTS. bead flow cytometry, Alexa488-MEK5 binding to MEKK2 mutant. 2% of 5,900 active; in the data active means percent response mostly above about 71%, no sharp cut-off; inactive means mostly below about 38%;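 further: higher means compound restores mutant binding toward wildtype level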
# MEKK3 confirm – MEKK3-MEK5 PB1 inhibition, single concentration confirmation | AID 1894 | binding response (% of control), % at 10 µM | bead flow cytometry, Alexa488-MEK5 binding to MEKK3; hits give low values | 1.8% of 5,900 active | shares compounds with MEKK3 PB1 HTS;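 active means binding response below 72% of control, or above a set upper limit, though filed actives all read lower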
# Numbers stand for hits; i = inactive; nt = no result shown; ! = a repeat was not active; [ ] = remark or other dose. Only some compounds are listed: those with a hit (about 2.6% of all), similar ones and a draw of the others.
SMILES,Lipid droplet,MEKK2 WT-MEK5,MEKK2mut PB1 HTS,MEKK3 PB1 HTS,MEKK2wt confirm,MEKK2mut confirm,MEKK3 confirm
COC(=O)c1c(NC(=O)CN2C(=O)C(=O)N(CC(C)C)C2=O)sc(C)c1C,i,i,i,i,nt,nt,nt
CCN1CCN(Cc2ccc(NC(=O)c3ccc(C)c(NC(=O)c4csc(-c5ccncc5)n4)c3)cc2C(F)(F)F)CC1,i,141,i,i,i,i,i
O=Cc1cc(Cl)ccc1OCCN1CCC(Cc2ccccc2)CC1,i,140,i,i,i,i,i
CC(=O)Nc1ccc(NC(=S)NC(=O)/C=C/c2ccco2)cc1,i,16.0[inhibitor],i,40.0[inhibitor],i,i,i
COc1ccc(CNC(=O)c2c(N)n(CCCN3CCOCC3)c3nc4ccccc4nc23)cc1,i,154.0,i,i,i,i,i
COc1cc(/C=N/Nc2ncnc3sc4c(c23)CCC4)ccc1O,i,i,i,i,nt,nt,nt
Cn1cnnc1SCC(=O)Nc1ncc(C(F)(F)F)cc1Cl,i,i,i,i,nt,nt,nt
CC(C)(O)C#Cc1ccc(C(=O)N2CCN(c3ccc(F)cc3)CC2)cc1,i,i,i,i,nt,nt,nt
Cc1cc(NC(=O)CC2CCCC2)ccc1Br,i,i,i,i,nt,nt,nt
CCn1c(CSCc2ccc(Cl)cc2)nnc1SCC(=O)Nc1cccc(C(=O)O)c1,i,i,i,i,nt,nt,nt
COc1ccc(CCN2C(=O)C(O)=C(C(C)=O)C2c2ccccc2OC)cc1OC (configuration not stated),i,i,i,i,nt,nt,nt
Cc1cccc(N2C(S)=C(C#N)C(=O)NC2c2ccco2)c1 (configuration not stated),i,i,i,i,nt,nt,nt
COc1ccc(C(=O)NNS(=O)(=O)c2ccccc2)cc1OC,i,i,i,i,nt,nt,nt
COCC(=O)Nc1cc(C(=O)Nc2cccc(C)c2C)ccc1Cl,i,i,i,i,nt,nt,nt
COc1ccc(N(CC(=O)NN=C2CCCCCCC2)S(=O)(=O)c2ccccc2)cc1,i,i,i,i,nt,nt,nt
Cc1cccc(NC(=O)CN2CCN(CC(=O)Nc3cccc(C)c3)CC2)c1,nt,i,i,82.0[inhibitor],i,i,i
Cc1cccc(C(=O)NCc2nnc3c4ccccc4c(-c4ccccc4)nn23)c1,i,i,i,146.0,i,i,i
CCOC(=O)c1c(C)oc2cc(Cl)c(O)c(CN(C)C)c12,i,i,i,128.0,i,i,i
COc1ccc(/C=C2\SC(N3CCc4ccccc4C3)=NC2=O)cc1,i,i,i,131.0,i,i,i
O=C(/C=C/c1ccc(F)cc1)NC(=S)Nc1ccccc1,i,i,i,i,nt,nt,nt
C/C(=N\NC(=O)Cc1c(C)[nH][nH]c1=O)c1cccc(Br)c1,i,i,i,49[inhibitor],i,i,i
CN[C@H]1CC[C@@H](c2ccc(Cl)c(Cl)c2)c2ccccc21,i,176!,i,i,i,i,i
COc1cc(C(CCN2CCCCC2)c2c(OC)cc(OC)c3c(C)cc(=O)oc23)cc(OC)c1OC (configuration not stated),i,141,i,i,i,i,i
CC1(C)CC(=O)C(C(O)c2cccc([N+](=O)[O-])c2)C(C)(C)N1 (configuration not stated),i,i,25.0,i,i,i,i
COc1cccc(NC(=O)CN2C(=O)CSc3ccc(S(=O)(=O)N4CCCCC4)cc32)c1,i,i,i,i,nt,nt,nt
SMILES,Lipid droplet,MEKK2 WT-MEK5,MEKK2mut PB1 HTS,MEKK3 PB1 HTS,MEKK2wt confirm,MEKK2mut confirm,MEKK3 confirm
OC(CNCCC1C=Nc2ccccc21)Cn1c2ccc(Cl)cc2c2cc(Cl)ccc21 (configuration not stated),i,i,i,i,nt,nt,nt
CC(=O)Nc1ccc(OCC(O)CN2C(C)(C)CC(O)CC2(C)C)cc1 (configuration not stated),i,i,i,74.0[inhibitor],i,i,i
COc1ccc(CCNC(=O)NCCc2c[nH]c3ccccc23)cc1OC,i,i,i,i,nt,nt,nt
COCC(=O)Nc1cc(C(=O)Nc2ccccc2C)ccc1Cl,nt,i,i,82.0[inhibitor],i,i,i
COc1cccc(N=c2oc3ccc(OC)cc3cc2-c2nc3ccccc3[nH]2)c1,i,i,i,i,nt,nt,nt
COc1ccc(/C=C/C(=O)NCC(c2ccc(F)cc2)N2CCOCC2)cc1OC (configuration not stated),i,i,i,i,nt,nt,nt
